Where “and” joins values, the source holds several entries; their conditions need not be identical. Equal values may be shown once. Calls of active or inactive are those of the source.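 Rule for the calls: active = compounds cutting cell viability whose fitted half-maximal concentration is at most twice the top tested dose; inconclusive = flat loss between 30% and 70%, or poor curve fit; inactive = opposite effect, flat within 30%, or weaker potency.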

System in the first assay: not listed separately
The assay can be described thus: cytotoxicity in ldlA[mSR-BI] CHO cells, dose response, cytotoxicity control for SR-BI HDL uptake inhibitor project, cell-based, CellTiter-Glo luminescence, 24 h, dry powder, set 3 (AID 588826). The settings on record: ldlA[mSR-BI] CHO cells viability, CellTiter-Glo ATP, 24 h; at 11 µM (top of the series). The method, boiled down: (§1)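 Timing: 24 h compound exposure at 37 °C, read 10 min after reagent; material: ldlA[mSR-BI] cells; evaluation: IC50 from dose-response of viability, signal loss meaning toxicity; measured by: ATP luminescence, CellTiter-Glo; medium: Ham's F12 plus 10% FCS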
Regarding `CC(C)NC(=O)Nc1cccc2c1O[C@H](CN(C)Cc1ccc(Cl)c(Cl)c1)[C@@H](C)CN([C@@H](C)CO)C2=O`, the activity change, negative = cytotoxicity is 6.58% (inactive).

Still in this assay, the particulars now being: ldlA[mSR-BI] CHO cells viability, CellTiter-Glo ATP, 24 h; at 30 µM (top of the series).
`C[C@@H]1CN([C@@H](C)CO)C(=O)Cc2cc(NC(=O)Nc3ccc(C(F)(F)F)cc3)ccc2O[C@@H]1CN(C)S(=O)(=O)c1ccc(Cl)cc1`: the activity change, negative = cytotoxicity is -40.4% (inactive).

The assay is the same for the next values; noted with them: ldlA[mSR-BI] CHO cells viability, CellTiter-Glo ATP, 24 h; at 35 µM (top of the series).
As to `CCC(=O)N1CC(C)(C)c2cc(-c3csc(NC(=O)c4cc(OC)cc(OC)c4)n3)ccc21`, the activity change, negative = cytotoxicity is -3.5% (inactive).
For the molecule `CCNC(=O)N1CCc2cc(-c3csc(NC(=O)c4cc(OC)cc(OC)c4)n3)ccc21`, the activity change, negative = cytotoxicity was -8.64% (inactive).
For the molecule `COCC(=O)N1CCc2cc(-c3csc(NC(=O)c4cc(OC)cc(OC)c4)n3)ccc21`, the activity change, negative = cytotoxicity was 4.05% (inactive).
As for `COc1ccc(-c2nnn(CC(=O)N(C3CCN(C)CC3)C(C)C(=O)NC3CCCC3)n2)cc1OC` (stereo not given), the activity change, negative = cytotoxicity is 9.25% (inactive).
As for `CCC(=O)N1CCc2cc(-c3csc(NC(=O)c4ccc(Cl)s4)n3)ccc21`, the activity change, negative = cytotoxicity is -1.8% (inactive).
As to `COc1ccc(-c2cc(CC(=O)N(C3CCCCC3)C(C)C(=O)NC3CCCC3)no2)cc1OC` (stereo not given), the activity change, negative = cytotoxicity is 3.77% (inactive).
Consider `C[C@@H]1CN([C@H](C)CO)C(=O)c2cc(NC(=O)Cc3cn(C)c4ccccc34)ccc2O[C@H]1CN(C)S(=O)(=O)c1ccc(F)cc1`, for which the activity change, negative = cytotoxicity was -4.67% (inactive).
In the case of `C[C@@H]1CN([C@H](C)CO)C(=O)c2cc(NC(=O)Cc3cn(C)c4ccccc34)ccc2O[C@H]1CN(C)S(=O)(=O)c1ccc(Cl)cc1`, the activity change, negative = cytotoxicity is 4.93% (inactive) and -3.5% (inactive) and 6.65% (inactive).
Turning to `COc1ccc(-c2nnn(CC(=O)N(C3CCCCC3)C(C(=O)NC3CCCC3)C(C)C)n2)cc1OC` (stereo not given), the activity change, negative = cytotoxicity was -15.8% (inactive).
Still for that read-out and setting: the value for `CC(C(=O)NC1CCCC1)N(C(=O)Cn1nnc(-c2ccccc2)n1)C1CCCCC1` (stereo not given) was 4.27% (inactive); that for `CCOC(=O)N1CCC(NC(=O)c2ccc3c(c2)N(Cc2ccc(F)cc2)CCS3)CC1` was -13.6% (inactive).
Still for that read-out and setting: the value for `CC(C)(Sc1cc(C(C)(C)C)c(O)c(C(C)(C)C)c1)Sc1cc(C(C)(C)C)c(O)c(C(C)(C)C)c1` was -1.63% (inactive); that for `COc1cc(OC)cc(C(=O)Nc2nc(-c3ccc4c(c3)CCN4C(=O)OC(C)(C)C)cs2)c1` was 5.45% (inactive); that for `C[C@H](C(=O)NC1CCCC1)N(C(=O)Cn1nnc(-c2ccc3c(c2)OCO3)n1)C1CCCCC1` was -10.6% (inactive).
On to `CCC(=O)N1CCc2cc(-c3csc(NC(=O)c4ccc5c(c4)OCO5)n3)ccc21`, for which the activity change, negative = cytotoxicity was 1.94% (inactive).
On to `COc1cc(OC)cc(C(=O)Nc2nc(-c3ccc4c(c3)CCN4C(=O)CN(C)C)cs2)c1`, for which the activity change, negative = cytotoxicity is -10.2% (inactive).
As to `CCC(=O)N1CCc2cc(-c3csc(NC(=O)c4cccc(C#N)c4)n3)ccc21`, the activity change, negative = cytotoxicity was -0.356% (inactive).
Still for that read-out and setting: in the case of `O=C(CN(C(=O)Cn1nnc(-c2ccc3c(c2)OCO3)n1)C1CCCCC1)NC1CCCC1` it was -3.34% (inactive); in that of `CCC(=O)N1CCc2cc(-c3csc(NC(=O)c4ccco4)n3)ccc21`, -2.4% (inactive); in that of `CC1CCC/C=C/C2CC(O)CC2C(O)/C=C\C(=O)O1` (stereo not given), -9.81% (inactive).
Regarding `COc1ccc(-c2nnn(CC(=O)N(C3CCCCC3)C(C)C(=O)NC3CCCC3)n2)cc1OC` (stereo not given), the activity change, negative = cytotoxicity is 37.1% (inactive).
Regarding `CCC(=O)N1CCc2cc(-c3csc(NC(=O)c4ccc(F)c(OC)c4)n3)ccc21`, the activity change, negative = cytotoxicity is -12.3% (inactive).
Same read-out and setting: the value for `CC(=O)N1CCc2cc(-c3nc(NC(=O)c4cccc(OC(F)(F)F)c4)sc3C)ccc21` was 1.36% (inactive).
`CCC(=O)N1CCc2cc(-c3csc(NC(=O)c4cccc(OC)c4)n3)ccc21`: the activity change, negative = cytotoxicity was 3.32% (inactive).
On to `COc1ccc(-c2nnn(CC(=O)N(CC3CCCCC3)C(C)C(=O)NC3CCCC3)n2)cc1OC` (stereo not given), for which the activity change, negative = cytotoxicity was 3.32% (inactive).
Same read-out and setting: in the case of `COc1ccc(-c2nnn(CC(=O)N(C3CCCC3)C(C)C(=O)NC3CCCC3)n2)cc1OC` (stereo not given) it was -0.791% (inactive).

Staying with this assay, now noted: ldlA[mSR-BI] CHO cells viability, CellTiter-Glo ATP, 24 h; at 68 µM (top of the series).
`CCOc1ccc(NC(=O)CN2CCN(CC(=O)Nc3cc(OC)cc(OC)c3)CC2)cc1`: the activity change, negative = cytotoxicity is -0.275% (inactive).

Another assay relates to ldlA[mSR-BI] CHO cells viability, CellTiter-Glo ATP, 24 h. The description is as above.
Conditions: not given
In outline: as §1
As usually defined, the IC50 is the concentration at which inhibition is half-maximal. `CC(C(=O)NC1CCCC1)N(C(=O)Cn1nnc(-c2ccc(Cl)cc2)n1)C1CCCCC1` (stereo not given): the IC50 is 53 µM.
With `COc1c(NC(=O)C(=O)c2ccc(OCCN3CCOCC3)c3ccccc23)cc(C(C)(C)C)cc1NS(C)(=O)=O`, the half-inhibitory concentration (IC50) is 17.8 µM.
Still for that read-out and setting: in the case of `CCCCCCC1CCC/C1=N\NC(N)=S` (stereo not given) it was 4.46 µM; in that of `Cc1ccc2oc(-c3cccc(NC(=O)c4cc(-n5cnnc5)ccc4Cl)c3)nc2c1`, 39.9 µM.
The same measure, in the same setting: in the case of `C[C@H]1CN([C@@H](C)CO)C(=O)c2cccc(NC(=O)Nc3ccccc3)c2O[C@@H]1CN(C)Cc1ccc(Cl)c(Cl)c1` it was 16.1 µM; in that of `CCOc1ccccc1/C=C/c1onc(C)c1S(=O)(=O)N1CCC(C(=O)NC(C)(C)C)CC1`, 33.8 µM.

Source of the values: PubChem BioAssay AID588826 (Broad Institute, 2011).
